# Assay results pooled from the literature.
# Each line is one published result; the experiments were not run side by side.
# Target: Serine/threonine-protein kinase STK11 (STK11, Homo sapiens, UniProt Q15831)
# One construct used (Q15831 1-433): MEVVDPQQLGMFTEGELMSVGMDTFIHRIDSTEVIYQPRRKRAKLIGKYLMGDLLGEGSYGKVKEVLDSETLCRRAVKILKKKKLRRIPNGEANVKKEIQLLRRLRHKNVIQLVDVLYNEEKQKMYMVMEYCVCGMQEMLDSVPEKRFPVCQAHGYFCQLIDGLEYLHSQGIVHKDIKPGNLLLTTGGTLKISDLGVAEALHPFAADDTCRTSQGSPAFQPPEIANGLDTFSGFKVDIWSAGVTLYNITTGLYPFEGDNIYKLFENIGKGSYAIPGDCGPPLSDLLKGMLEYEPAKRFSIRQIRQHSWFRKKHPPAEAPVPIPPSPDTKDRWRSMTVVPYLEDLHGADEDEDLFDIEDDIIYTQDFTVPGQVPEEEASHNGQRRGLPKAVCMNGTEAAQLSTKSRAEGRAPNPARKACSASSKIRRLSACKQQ
Compound,assay,conditions,quantity,value
Cn1nc(C(F)(F)F)cc1-c1cnc(N2CCc3cc(S(=O)(=O)Nc4c(F)cc(Cl)cc4F)cc(N4CCCC4=O)c32)nc1,"cell-free assay, competition with immobilised ligand",1 µM,remaining binding,100%
CNC(=O)c1cc(Oc2ccc(NC(=O)Nc3ccc(Cl)c(C(F)(F)F)c3)cc2)ccn1,cell-free assay,0.5 µM,remaining signal,104%
N#CC1(c2ccccn2)CCN(Cc2cc(C(=O)N3CCCC3)c(=O)n3ccccc23)CC1,"cell-free assay, competition with immobilised ligand",1 µM,remaining binding,77%
COc1cc(Cl)c(C(=O)N[C@@H](CN[C@H]2CC[C@@H](N)CC2)Cc2ccc(C#N)cc2)cc1-c1ccc(CN[C@H](C)c2ccc(C)cc2)o1,"enzyme activity, inhibitor",1 µM,remaining activity,101%
FC(F)c1nc2ccccc2n1-c1nc(N2CCOCC2)nc(N2CCOCC2)n1,"enzyme activity, inhibitor",10 µM,remaining activity,103%
CN(c1ccnc(CNc2nc(Nc3ccc4c(c3)CC(=O)N4)ncc2C(F)(F)F)n1)S(C)(=O)=O,"cell-free assay, competition with immobilised ligand",1 µM,remaining binding,72%
COc1cc(/C=C/C(=O)CC(=O)/C=C/c2ccc(O)c(OC)c2)ccc1O,"enzyme activity, inhibitor",1 µM,activity vs control,95%
FC(F)(F)Oc1cccc(-c2cnc3ccc(-c4ccncc4)nn23)c1,"enzyme activity, inhibitor, radiometric",5 µM,activity vs control,106%
COc1cc(Nc2cnc(C#N)c(O[C@H](C)CN(C)C)n2)ncc1-c1cnn(C)c1,"enzyme activity, inhibitor, radiometric",1 µM,remaining activity,96%
Cc1ccc(C(=O)Nc2ccc(CN3CCN(C)CC3)c(C(F)(F)F)c2)cc1C#Cc1cnc2cccnn12,"enzyme activity, inhibitor",23.5 nM,remaining activity,96%
CS(=O)(=O)c1cc(C2(NC(=O)c3cncc4c3cnn4-c3ccc(F)cc3)CC2)ccn1,"cell-free assay, competition with immobilised ligand",1 µM,remaining binding,100%
CC(C)(O)[C@H]1CC[C@H](Nc2ccc3ncc(-c4cccc(C(F)(F)F)c4)n3n2)CC1,"enzyme activity, inhibitor",1 µM,remaining activity,90.5%
CCCS(=O)(=O)Nc1ccc(F)c(C(=O)c2c[nH]c3ncc(-c4ccc(Cl)cc4)cc23)c1F,"enzyme activity, inhibitor",1 µM,inhibition,< 10%
O=c1nc(-c2ccccn2)sc2ccccc12,"binding, competition with immobilised ligand",1 µM,remaining binding,79%
Cc1ccc(NC(=O)c2ccc(CN3CCN(C)CC3)cc2)cc1Nc1nc(-c2cccnc2)cs1,cell-free assay,0.5 µM,remaining signal,102%
Cc1cnc(NC2CCOCC2)nc1-n1cnc(C(=O)NC(CN)c2cc(F)cc(Cl)c2)c1 (stereo not shown),"enzyme activity, inhibitor, radiometric",1 µM,remaining activity,104%
Cc1cc(NC(=O)c2cccc3cc(-c4cccc5[nH]nc(N)c45)ccc23)ccc1F,"enzyme activity, inhibitor",0.1 µM,activity vs control,97%
Cc1cc(-n2nc(Cc3cc(F)cc(C(F)(F)F)c3)nc2C)ccc1C(N)=O,"cell-free assay, competition with immobilised ligand",1 µM,remaining binding,100%
CN1CC(Oc2cnc(C#N)cc2-c2ccn3nc(NC(=O)C4CC4)cc3c2)C1,"enzyme activity, inhibitor",1 µM,inhibition,-2%
O=C(Nc1cnn(-c2csc(C(=O)NC3COC3)c2)c1)Nc1c(F)cccc1Cl,"enzyme activity, inhibitor",5 µM,remaining activity,94.7%
CC(=O)N1CCC(c2ccc(C(=O)NC3=NCCN3)cc2C(F)(F)F)CC1,"cell-free assay, competition with immobilised ligand",1 µM,remaining binding,71%
Cc1ccc(Nc2nccc(N(C)c3ccc4c(C)n(C)nc4c3)n2)cc1S(N)(=O)=O,"enzyme activity, inhibitor",0.3 µM,inhibition,-6%
C[C@@H]1CN(c2cc(-c3nn(C)c4ccc(OC5(C)CC5)cc34)ncn2)C[C@H](C)O1,"cell-free assay, competition with immobilised ligand",1 µM,remaining binding,94%
CC(C)c1ccc(NC(=O)c2cccs2)c(-c2nc3ccccc3[nH]c2=O)c1,"enzyme activity, inhibitor",1 µM,activity vs control,76%
CCN(CC)CCNC(=O)c1c(C)[nH]c(/C=C2\C(=O)Nc3ccc(F)cc32)c1C,"enzyme activity, inhibitor",0.3 µM,inhibition,-11%
